14 compounds from ChEMBL document CHEMBL1921735, “Antibacterial optimization of 4-aminothiazolyl analogues of the natural product GE2270 A: identification of the cycloalkylcarboxylic acids” (J Med Chem, 2011) can be followed below.

≈ marks a conversion by molar mass, not a printed value. Calls of active or inactive are those of the source.

The test system of one assay is Enterococcus faecalis. Kind of assay: Antibacterial activity against Enterococcus faecalis ATCC 29212 by CLSI M07-A8 method. Type of assay: functional. In outline: (§1)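 Broth microdilution MIC run per CLSI M07-A8 (2009).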
The next assay deals with Enterococcus faecium. Briefly: Antibacterial activity against Enterococcus faecium 7130724 by CLSI M07-A8 method. Type of assay: functional. In outline: as §1
Assay [1] deals with Staphylococcus aureus. Briefly: Antibacterial activity against methicillin-resistant Staphylococcus aureus isolate A4.018 by CLSI M07-A8 method. Type of assay: functional.
Another assay deals with Streptococcus pyogenes. Briefly: Antibacterial activity against Streptococcus pyogenes ATCC BAA-595 by CLSI M07-A8 method. Type of assay: functional. In outline:
as §1

In assay [2] the test system is Staphylococcus aureus. Briefly: Antibacterial activity against GE2270-A-resistant Staphylococcus aureus harboring tufA G258D mutant gene by CLSI M07-A8 method. Type of assay: functional.
The next assay relates to Streptococcus pneumoniae. Briefly: Antibacterial activity against Streptococcus pneumoniae by CLSI M07-A8 method. Type of assay: functional, organism-based. A digest of the protocol: as §1
For assay [3], the system named is Staphylococcus aureus. Briefly: Antibacterial activity against Staphylococcus aureus ATCC 49951 infected in CD1 mouse assessed as protection against bacterial infection administered 5 hrs post infection measured on day 5. Type of assay: functional. In outline: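 Mouse lethal systemic infection: ip injection of 1 × 10^8 cfu/mouse (10−100× minimal lethal dose), E. faecalis in 50% sterile rat fecal extract, S. aureus in 0.9% NaCl. Therapy by tail-vein bolus at several doses, six mice per group. Started immediately for E. faecalis; at 1 and 5 h post-inoculation for S. aureus.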

Take `CNC(=O)C[C@@H]1NC(=O)c2csc(n2)-c2ccc(-c3nc(NC(=O)NCCCC(=O)O)cs3)nc2-c2csc(n2)-c2csc(n2)[C@H]([C@@H](O)c2ccccc2)NC(=O)CNC(=O)c2nc(sc2COC)[C@H](C(C)C)NC(=O)c2nc1sc2C`: the MIC (commonly the lowest concentration that inhibits growth of the organism) in the assay on Enterococcus faecalis was found to be 1 µg/mL (≈ 0.816 µM); against Enterococcus faecium it was 4 µg/mL (≈ 3.26 µM); in the assay with Staphylococcus aureus [1] it was 1 µg/mL (≈ 0.816 µM); in the assay on Streptococcus pyogenes, 16 µg/mL (≈ 13.1 µM). Further, the outcome with Staphylococcus aureus [2] was inactive. Moreover, in the assay on Streptococcus pneumoniae, the result was Active.

On to `CNC(=O)C[C@@H]1NC(=O)c2csc(n2)-c2ccc(-c3nc(NC(=O)COCC(=O)O)cs3)nc2-c2csc(n2)-c2csc(n2)[C@H]([C@@H](O)c2ccccc2)NC(=O)CNC(=O)c2nc(sc2COC)[C@H](C(C)C)NC(=O)c2nc1sc2C`, for which the MIC against Enterococcus faecalis was 0.5 µg/mL (≈ 0.412 µM); in the assay with Enterococcus faecium, 2 µg/mL (≈ 1.65 µM); with Staphylococcus aureus [1], 0.5 µg/mL (≈ 0.412 µM); in the assay on Streptococcus pyogenes, 4 µg/mL (≈ 3.3 µM). For the same compound, the outcome in the assay with Staphylococcus aureus [2] was inactive. The result with Streptococcus pneumoniae was Active.

As to `CNC(=O)C[C@@H]1NC(=O)c2csc(n2)-c2ccc(-c3nc(NC(=O)OCCN)cs3)nc2-c2csc(n2)-c2csc(n2)[C@H]([C@@H](O)c2ccccc2)NC(=O)CNC(=O)c2nc(sc2COC)[C@H](C(C)C)NC(=O)c2nc1sc2C`, the MIC in the assay with Enterococcus faecalis is 1 µg/mL (≈ 0.845 µM); in the assay with Enterococcus faecium, 1 µg/mL (≈ 0.845 µM); against Staphylococcus aureus [1], 1 µg/mL (≈ 0.845 µM); against Streptococcus pyogenes, 16 µg/mL (≈ 13.5 µM). Moreover, in the assay on Staphylococcus aureus [2], the result was inactive. In addition, the result in the assay on Streptococcus pneumoniae was Active.

Regarding `CNC(=O)C[C@@H]1NC(=O)c2csc(n2)-c2ccc(-c3nc(NC(=O)/C=C\C(=O)O)cs3)nc2-c2csc(n2)-c2csc(n2)[C@H]([C@@H](O)c2ccccc2)NC(=O)CNC(=O)c2nc(sc2COC)[C@H](C(C)C)NC(=O)c2nc1sc2C`, the MIC against Enterococcus faecalis came to 1 µg/mL (≈ 0.837 µM); in the assay on Enterococcus faecium, 2 µg/mL (≈ 1.67 µM); against Staphylococcus aureus [1], 1 µg/mL (≈ 0.837 µM); in the assay with Streptococcus pyogenes, 16 µg/mL (≈ 13.4 µM). In the assay on Staphylococcus aureus [2], the outcome was inactive. Besides, the outcome with Streptococcus pneumoniae was Active.

Turning to `CNC(=O)C[C@@H]1NC(=O)c2csc(n2)-c2ccc(-c3nc(NC(=O)OCCCN)cs3)nc2-c2csc(n2)-c2csc(n2)[C@H]([C@@H](O)c2ccccc2)NC(=O)CNC(=O)c2nc(sc2COC)[C@H](C(C)C)NC(=O)c2nc1sc2C`, the MIC turned out to be 1 µg/mL (≈ 0.835 µM) in the assay on Enterococcus faecalis, 1 µg/mL (≈ 0.835 µM) against Enterococcus faecium, 1 µg/mL (≈ 0.835 µM) with Staphylococcus aureus [1] and 16 µg/mL (≈ 13.4 µM) in the assay on Streptococcus pyogenes. Also, the outcome in the assay with Staphylococcus aureus [2] was inactive. For the same compound, the outcome with Streptococcus pneumoniae was Active.

Take `CNC(=O)C[C@@H]1NC(=O)c2csc(n2)-c2ccc(-c3nc(NC(=O)CCCC(=O)O)cs3)nc2-c2csc(n2)-c2csc(n2)[C@H]([C@@H](O)c2ccccc2)NC(=O)CNC(=O)c2nc(sc2COC)[C@H](C(C)C)NC(=O)c2nc1sc2C`: the MIC with Enterococcus faecalis stood at 0.25 µg/mL (≈ 0.207 µM); against Enterococcus faecium, 0.5 µg/mL (≈ 0.413 µM); against Staphylococcus aureus [1], 0.25 µg/mL (≈ 0.207 µM); against Streptococcus pyogenes, 8 µg/mL (≈ 6.61 µM). The outcome with Staphylococcus aureus [2] was inactive. The outcome in the assay with Streptococcus pneumoniae was Active.

In the case of `CNC(=O)C[C@@H]1NC(=O)c2csc(n2)-c2ccc(-c3nc(NC(=O)OCCCCN)cs3)nc2-c2csc(n2)-c2csc(n2)[C@H]([C@@H](O)c2ccccc2)NC(=O)CNC(=O)c2nc(sc2COC)[C@H](C(C)C)NC(=O)c2nc1sc2C`, the MIC turned out to be 0.5 µg/mL (≈ 0.413 µM) in the assay with Enterococcus faecalis, 1 µg/mL (≈ 0.825 µM) in the assay with Enterococcus faecium, 1 µg/mL (≈ 0.825 µM) in the assay on Staphylococcus aureus [1] and 8 µg/mL (≈ 6.6 µM) with Streptococcus pyogenes. Also, the result in the assay on Staphylococcus aureus [2] was inactive. Further, the ED50 (as a rule, the dose that gives a 50% effect, or the effect in half of the subjects) with Staphylococcus aureus [3] is 6.48 mg/kg. In addition, the outcome with Streptococcus pneumoniae was Active.

Turning to `CNC(=O)C[C@@H]1NC(=O)c2csc(n2)-c2ccc(-c3nc(NC(=O)CC[C@@H](C)C(=O)O)cs3)nc2-c2csc(n2)-c2csc(n2)[C@H]([C@@H](O)c2ccccc2)NC(=O)CNC(=O)c2nc(sc2COC)[C@H](C(C)C)NC(=O)c2nc1sc2C`, the minimum inhibitory concentration (MIC) came to 0.125 µg/mL (≈ 0.102 µM) in the assay on Enterococcus faecalis, 0.25 µg/mL (≈ 0.204 µM) against Enterococcus faecium, 0.25 µg/mL (≈ 0.204 µM) against Staphylococcus aureus [1] and 4 µg/mL (≈ 3.27 µM) in the assay with Streptococcus pyogenes. For the same compound, the outcome in the assay with Staphylococcus aureus [2] was inactive. Further, the outcome with Streptococcus pneumoniae was Active.

With `CNC(=O)C[C@@H]1NC(=O)c2csc(n2)-c2ccc(-c3nc(NC(=O)C(C)(C)CCCC(C)(C)C(=O)O)cs3)nc2-c2csc(n2)-c2csc(n2)[C@H]([C@@H](O)c2ccccc2)NC(=O)CNC(=O)c2nc(sc2COC)[C@H](C(C)C)NC(=O)c2nc1sc2C`, the MIC in the assay on Enterococcus faecalis was 1 µg/mL (≈ 0.772 µM); in the assay with Enterococcus faecium it was 1 µg/mL (≈ 0.772 µM); with Staphylococcus aureus [1], 4 µg/mL (≈ 3.09 µM); in the assay with Streptococcus pyogenes, over 32 µg/mL. Besides, in the assay on Staphylococcus aureus [2], the outcome was inactive. Moreover, the result in the assay with Streptococcus pneumoniae was Active.

Consider `CNC(=O)C[C@@H]1NC(=O)c2csc(n2)-c2ccc(-c3nc(NC(=O)OCCC[C@H](N)C(=O)O)cs3)nc2-c2csc(n2)-c2csc(n2)[C@H]([C@@H](O)c2ccccc2)NC(=O)CNC(=O)c2nc(sc2COC)[C@H](C(C)C)NC(=O)c2nc1sc2C`, for which the MIC against Enterococcus faecalis came to 8 µg/mL (≈ 6.37 µM); with Enterococcus faecium, 32 µg/mL (≈ 25.5 µM); in the assay on Staphylococcus aureus [1], 8 µg/mL (≈ 6.37 µM); in the assay with Streptococcus pyogenes it was 8 µg/mL (≈ 6.37 µM). The outcome in the assay with Staphylococcus aureus [2] was inactive. Besides, the result with Streptococcus pneumoniae was Active.

On to `CNC(=O)C[C@@H]1NC(=O)c2csc(n2)-c2ccc(-c3nc(NC(=O)CCC(=O)O)cs3)nc2-c2csc(n2)-c2csc(n2)[C@H]([C@@H](O)c2ccccc2)NC(=O)CNC(=O)c2nc(sc2COC)[C@H](C(C)C)NC(=O)c2nc1sc2C`, for which the MIC with Enterococcus faecalis was 0.25 µg/mL (≈ 0.209 µM); in the assay on Enterococcus faecium, 0.5 µg/mL (≈ 0.418 µM); in the assay with Staphylococcus aureus [1], 0.25 µg/mL (≈ 0.209 µM); in the assay on Streptococcus pyogenes, 4 µg/mL (≈ 3.34 µM). Besides, the outcome with Staphylococcus aureus [2] was inactive. In the assay with Streptococcus pneumoniae, the result was Active.

For `CNC(=O)C[C@@H]1NC(=O)c2csc(n2)-c2ccc(-c3nc(NC(=O)OCCCCCN)cs3)nc2-c2csc(n2)-c2csc(n2)[C@H]([C@@H](O)c2ccccc2)NC(=O)CNC(=O)c2nc(sc2COC)[C@H](C(C)C)NC(=O)c2nc1sc2C`, the MIC was 0.5 µg/mL (≈ 0.408 µM) against Enterococcus faecalis, 0.5 µg/mL (≈ 0.408 µM) in the assay on Enterococcus faecium, 1 µg/mL (≈ 0.816 µM) in the assay on Staphylococcus aureus [1] and 8 µg/mL (≈ 6.53 µM) in the assay with Streptococcus pyogenes. Moreover, the outcome in the assay on Staphylococcus aureus [2] was inactive. In the assay on Streptococcus pneumoniae, the result was Active.

In the case of `CNC(=O)C[C@@H]1NC(=O)c2csc(n2)-c2ccc(-c3nc(NC(=O)OCCN4CCOCC4)cs3)nc2-c2csc(n2)-c2csc(n2)[C@H]([C@@H](O)c2ccccc2)NC(=O)CNC(=O)c2nc(sc2COC)[C@H](C(C)C)NC(=O)c2nc1sc2C`, the MIC in the assay on Enterococcus faecalis is 0.5 µg/mL (≈ 0.399 µM); in the assay with Enterococcus faecium, 0.5 µg/mL (≈ 0.399 µM); with Staphylococcus aureus [1], 1 µg/mL (≈ 0.798 µM); in the assay with Streptococcus pyogenes, over 32 µg/mL. Also, the result in the assay with Staphylococcus aureus [2] was inactive. Further, in the assay on Streptococcus pneumoniae, the outcome was Active.

Turning to `CNC(=O)C[C@@H]1NC(=O)c2csc(n2)-c2ccc(-c3nc(NC(C)=O)cs3)nc2-c2csc(n2)-c2csc(n2)[C@H]([C@@H](O)c2ccccc2)NC(=O)CNC(=O)c2nc(sc2COC)[C@H](C(C)C)NC(=O)c2nc1sc2C`, the MIC was 1 µg/mL (≈ 0.878 µM) against Enterococcus faecalis; 1 µg/mL (≈ 0.878 µM) in the assay on Enterococcus faecium; 2 µg/mL (≈ 1.76 µM) against Staphylococcus aureus [1]; over 32 µg/mL against Streptococcus pyogenes; over 32 µg/mL against Staphylococcus aureus [2]. The outcome in the assay with Streptococcus pneumoniae was Active.
